pIC50: −log10 of the molar value. The source made the active and inactive calls. No cut-off for these calls is given here.
Columns and labels:
[1] = molecular target: T1, Histone H3 methyltransferase DOT1 variant d (Mus musculus) (UniProt Q679P4); test: Inhibition of DOT1L in mouse bone marrow cell transformed with MLL-AF9 cells assessed as reduction in H3K79 methylation measured after 9 days by Western blot analysis; assay type: cell-based; details: dose 1-30 µM, time 9.0 day
T1 sequence (whole entry): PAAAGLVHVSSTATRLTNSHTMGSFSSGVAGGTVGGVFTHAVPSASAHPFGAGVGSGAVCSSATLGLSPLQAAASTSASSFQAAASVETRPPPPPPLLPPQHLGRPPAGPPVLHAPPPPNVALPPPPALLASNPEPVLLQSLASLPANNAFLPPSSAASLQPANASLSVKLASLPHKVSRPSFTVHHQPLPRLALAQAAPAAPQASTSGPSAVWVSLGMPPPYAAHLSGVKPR

[2] = molecular target: Protein arginine N-methyltransferase 5 (Homo sapiens, UniProt O14744); test: Inhibition of recombinant human PRMT5 using histone H2A as substrate by hotspot assay; details: read-out: IC50
Protein arginine N-methyltransferase 5, sequence (O14744 whole entry): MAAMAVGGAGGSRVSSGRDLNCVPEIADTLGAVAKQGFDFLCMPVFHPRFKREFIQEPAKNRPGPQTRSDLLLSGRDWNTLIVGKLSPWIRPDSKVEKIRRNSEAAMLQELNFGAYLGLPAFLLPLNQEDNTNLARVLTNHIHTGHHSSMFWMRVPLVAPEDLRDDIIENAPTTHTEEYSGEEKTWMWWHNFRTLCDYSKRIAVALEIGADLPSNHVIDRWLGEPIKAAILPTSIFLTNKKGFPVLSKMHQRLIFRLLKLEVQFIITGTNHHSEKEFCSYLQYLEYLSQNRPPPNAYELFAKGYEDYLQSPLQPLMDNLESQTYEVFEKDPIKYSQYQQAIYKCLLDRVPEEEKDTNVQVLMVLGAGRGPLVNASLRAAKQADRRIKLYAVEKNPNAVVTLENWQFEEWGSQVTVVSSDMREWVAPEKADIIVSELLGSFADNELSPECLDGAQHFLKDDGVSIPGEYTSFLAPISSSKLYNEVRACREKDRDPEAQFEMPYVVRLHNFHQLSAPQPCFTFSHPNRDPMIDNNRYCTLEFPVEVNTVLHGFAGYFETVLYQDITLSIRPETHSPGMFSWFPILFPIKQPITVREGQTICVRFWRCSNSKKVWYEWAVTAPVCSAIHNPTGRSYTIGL

[3] = molecular target: T1, Histone H3 methyltransferase DOT1 variant d (Mus musculus); test: Inhibition of DOT1L in mouse bone marrow cell transformed with MLL-AF9 cells assessed as reduction in H3K79 methylation at 30 uM measured after 9 days by Western blot analysis relative to control; assay type: cell-based; details: time 9.0 day
[4] = molecular target: T2, Histone-lysine N-methyltransferase, H3 lysine-79 specific (Homo sapiens, UniProt Q8TEK3); test: Binding affinity to recombinant human N-terminal GST-tagged DOT1L (1 to 420 residues) expressed in Escherichia coli BL21 (DE3) assessed as increase in melting temperature incubated for 1 min by 1,8-ANS probe based thermal shift assay
Target sequence in this assay (Q8TEK3 whole entry, looked up, the tested form may be a part): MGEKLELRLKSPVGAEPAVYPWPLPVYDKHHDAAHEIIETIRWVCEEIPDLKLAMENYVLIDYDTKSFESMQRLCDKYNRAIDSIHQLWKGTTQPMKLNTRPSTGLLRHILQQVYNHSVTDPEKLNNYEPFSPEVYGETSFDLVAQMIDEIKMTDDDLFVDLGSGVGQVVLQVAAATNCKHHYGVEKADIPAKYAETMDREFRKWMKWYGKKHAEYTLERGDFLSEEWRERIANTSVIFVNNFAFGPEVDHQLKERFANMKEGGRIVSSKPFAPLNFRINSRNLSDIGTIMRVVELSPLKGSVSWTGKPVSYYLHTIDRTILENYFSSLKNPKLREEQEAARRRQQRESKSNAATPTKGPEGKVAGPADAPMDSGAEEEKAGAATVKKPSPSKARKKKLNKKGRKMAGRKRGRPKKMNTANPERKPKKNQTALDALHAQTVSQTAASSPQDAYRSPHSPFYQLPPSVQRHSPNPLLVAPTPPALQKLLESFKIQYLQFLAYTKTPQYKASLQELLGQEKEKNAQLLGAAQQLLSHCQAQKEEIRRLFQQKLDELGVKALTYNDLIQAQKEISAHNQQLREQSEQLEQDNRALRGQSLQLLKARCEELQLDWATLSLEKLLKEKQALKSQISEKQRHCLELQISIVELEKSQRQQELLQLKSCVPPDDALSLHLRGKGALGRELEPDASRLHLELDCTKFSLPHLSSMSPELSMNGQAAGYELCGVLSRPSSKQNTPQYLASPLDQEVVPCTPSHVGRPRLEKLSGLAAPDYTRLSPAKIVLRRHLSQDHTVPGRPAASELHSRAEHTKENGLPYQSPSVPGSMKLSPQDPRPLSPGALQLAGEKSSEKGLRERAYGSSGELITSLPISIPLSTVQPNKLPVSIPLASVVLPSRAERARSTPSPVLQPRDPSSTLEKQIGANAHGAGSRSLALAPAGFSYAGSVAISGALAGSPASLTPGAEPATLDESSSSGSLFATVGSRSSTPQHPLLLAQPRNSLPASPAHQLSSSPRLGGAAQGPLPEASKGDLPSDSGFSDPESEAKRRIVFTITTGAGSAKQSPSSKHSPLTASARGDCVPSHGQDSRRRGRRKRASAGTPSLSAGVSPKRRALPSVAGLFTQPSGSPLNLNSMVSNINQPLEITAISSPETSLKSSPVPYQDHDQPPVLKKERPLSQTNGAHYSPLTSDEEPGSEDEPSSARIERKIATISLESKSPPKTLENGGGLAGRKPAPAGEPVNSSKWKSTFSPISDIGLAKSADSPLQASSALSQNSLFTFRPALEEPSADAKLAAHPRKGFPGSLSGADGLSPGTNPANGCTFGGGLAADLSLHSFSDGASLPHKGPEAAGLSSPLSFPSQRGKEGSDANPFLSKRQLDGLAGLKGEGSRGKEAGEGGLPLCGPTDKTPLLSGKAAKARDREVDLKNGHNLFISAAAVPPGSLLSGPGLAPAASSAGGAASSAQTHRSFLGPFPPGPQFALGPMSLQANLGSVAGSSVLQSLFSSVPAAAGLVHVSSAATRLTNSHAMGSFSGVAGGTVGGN

[5] = molecular target: Histone-lysine N-methyltransferase EZH2 (Homo sapiens, UniProt Q15910); test: Inhibition of recombinant human EZH2 using core histone as substrate by hotspot assay
[6] = molecular target: T1, Histone H3 methyltransferase DOT1 variant d (Mus musculus); test: Inhibition of DOT1L in mouse bone marrow cell transformed with MLL-AF9 cells assessed as reduction in H3K79 methylation measured after 6 days by Western blot analysis; assay type: cell-based; details: time 6.0 day
[7] = molecular target: DNA (cytosine-5)-methyltransferase 1 (Homo sapiens, UniProt P26358); test: Inhibition of recombinant human DNMT1 using poly(dl-dC) as substrate by hotspot assay; details: read-out: IC50
DNA (cytosine-5)-methyltransferase 1, sequence (P26358 whole entry, the tested form may be a part): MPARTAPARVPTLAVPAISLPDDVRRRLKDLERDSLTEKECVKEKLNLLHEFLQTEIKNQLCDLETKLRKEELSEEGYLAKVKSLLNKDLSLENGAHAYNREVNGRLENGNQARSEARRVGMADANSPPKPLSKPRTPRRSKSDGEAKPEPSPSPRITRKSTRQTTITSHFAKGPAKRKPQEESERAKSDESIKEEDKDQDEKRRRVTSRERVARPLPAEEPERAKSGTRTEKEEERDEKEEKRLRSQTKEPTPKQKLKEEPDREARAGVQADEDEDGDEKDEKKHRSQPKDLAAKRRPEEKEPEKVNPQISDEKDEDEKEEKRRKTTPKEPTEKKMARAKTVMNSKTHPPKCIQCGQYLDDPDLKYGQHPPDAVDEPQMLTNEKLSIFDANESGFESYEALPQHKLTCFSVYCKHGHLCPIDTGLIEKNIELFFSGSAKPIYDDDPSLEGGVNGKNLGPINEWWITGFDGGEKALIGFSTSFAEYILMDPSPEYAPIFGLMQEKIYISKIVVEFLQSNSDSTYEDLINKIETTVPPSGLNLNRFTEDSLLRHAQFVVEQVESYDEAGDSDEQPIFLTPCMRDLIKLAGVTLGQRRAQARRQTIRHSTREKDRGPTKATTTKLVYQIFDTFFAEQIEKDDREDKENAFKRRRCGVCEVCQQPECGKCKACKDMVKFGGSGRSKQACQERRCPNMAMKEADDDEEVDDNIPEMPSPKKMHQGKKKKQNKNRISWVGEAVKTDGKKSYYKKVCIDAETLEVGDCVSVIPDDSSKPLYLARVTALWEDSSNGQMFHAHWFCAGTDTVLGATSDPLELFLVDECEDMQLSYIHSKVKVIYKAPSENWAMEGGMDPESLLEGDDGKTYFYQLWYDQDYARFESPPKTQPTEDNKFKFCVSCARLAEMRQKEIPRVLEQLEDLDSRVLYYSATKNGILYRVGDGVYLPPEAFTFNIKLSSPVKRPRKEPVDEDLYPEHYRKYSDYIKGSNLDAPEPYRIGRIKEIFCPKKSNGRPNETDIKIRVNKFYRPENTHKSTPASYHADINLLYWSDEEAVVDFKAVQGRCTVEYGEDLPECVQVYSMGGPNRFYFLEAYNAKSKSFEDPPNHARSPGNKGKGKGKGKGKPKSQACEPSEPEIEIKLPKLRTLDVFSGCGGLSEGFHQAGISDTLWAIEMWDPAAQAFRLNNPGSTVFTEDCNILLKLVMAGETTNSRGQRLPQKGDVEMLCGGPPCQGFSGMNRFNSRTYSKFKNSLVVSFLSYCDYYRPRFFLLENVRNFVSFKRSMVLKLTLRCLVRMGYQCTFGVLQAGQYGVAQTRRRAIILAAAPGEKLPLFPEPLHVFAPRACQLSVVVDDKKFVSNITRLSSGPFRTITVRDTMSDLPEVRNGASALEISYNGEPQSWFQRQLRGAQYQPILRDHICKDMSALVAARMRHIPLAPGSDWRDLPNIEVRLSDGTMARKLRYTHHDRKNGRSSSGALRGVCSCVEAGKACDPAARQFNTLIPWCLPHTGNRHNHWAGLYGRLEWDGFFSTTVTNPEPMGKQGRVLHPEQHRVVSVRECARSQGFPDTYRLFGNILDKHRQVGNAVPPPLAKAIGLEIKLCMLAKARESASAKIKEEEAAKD

[8] = molecular target: T2, Histone-lysine N-methyltransferase, H3 lysine-79 specific; test: Inhibition of recombinant human N-terminal GST-tagged DOT1L (1 to 420 residues) expressed in Escherichia coli BL21 (DE3) using histone as substrate incubated for 1 hr by MTase-glo based luminescence assay
Target sequence in this assay (Q8TEK3 whole entry, the tested form may be a part): as the sequence (Q8TEK3 whole entry, looked up, the tested form may be a part) above

Bone marrow cell [9] = test: Antiproliferative activity against mouse bone marrow cell transformed with MLL-AF9 assessed as reduction in cell growth at 30 uM measured after 11 days by hemocytometry relative to control; assay type: functional; details: 264 h, time 11 day
Bone marrow cell [10] = test: Induction of cell differentiation in mouse bone marrow cells transformed with MLL-AF9 assessed as change in morphology incubated for 6 days by Wright-Giemsa staining based inverted microscopy; assay type: functional; details: dose 1-30 µM, time 6.0 day
How it was run: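 Cells taken on day 6 of the proliferation culture (MLL-AF9 murine line, IMDM + 15% FBS + IL-3, re-dosed at each split, 0.3% DMSO). Cytospun onto slides, Wright-Giemsa stained, and imaged under bright field on an inverted microscope to assess morphology.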

Bone marrow cell [11] = test: Antiproliferative activity against mouse bone marrow cell transformed with MLL-AF9 assessed as reduction in cell growth measured after 6 days by hemocytometry; assay type: functional, cell-based; details: 144 h
[12] = molecular target: T3, Histone-lysine N-methyltransferase SETD7 (Homo sapiens, UniProt Q8WTS6); test: Inhibition of recombinant human SET7/9 using core histone as substrate by hotspot assay
T3 sequence (Q8WTS6 whole entry): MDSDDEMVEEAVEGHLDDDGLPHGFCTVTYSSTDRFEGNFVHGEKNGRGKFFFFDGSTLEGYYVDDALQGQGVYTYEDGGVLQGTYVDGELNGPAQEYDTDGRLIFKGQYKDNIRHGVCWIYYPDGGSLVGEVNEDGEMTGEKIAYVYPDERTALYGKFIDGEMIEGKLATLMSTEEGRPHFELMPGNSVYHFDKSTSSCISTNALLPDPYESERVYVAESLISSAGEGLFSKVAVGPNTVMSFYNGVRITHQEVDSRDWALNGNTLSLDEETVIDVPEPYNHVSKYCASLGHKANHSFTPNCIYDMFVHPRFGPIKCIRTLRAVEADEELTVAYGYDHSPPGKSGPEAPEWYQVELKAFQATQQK

[13] = molecular target: Protein arginine N-methyltransferase 8 (Homo sapiens, UniProt Q9NR22); test: Inhibition of recombinant human PRMT8 using histone H4 as substrate by hotspot assay
Protein arginine N-methyltransferase 8, sequence (Q9NR22 whole entry): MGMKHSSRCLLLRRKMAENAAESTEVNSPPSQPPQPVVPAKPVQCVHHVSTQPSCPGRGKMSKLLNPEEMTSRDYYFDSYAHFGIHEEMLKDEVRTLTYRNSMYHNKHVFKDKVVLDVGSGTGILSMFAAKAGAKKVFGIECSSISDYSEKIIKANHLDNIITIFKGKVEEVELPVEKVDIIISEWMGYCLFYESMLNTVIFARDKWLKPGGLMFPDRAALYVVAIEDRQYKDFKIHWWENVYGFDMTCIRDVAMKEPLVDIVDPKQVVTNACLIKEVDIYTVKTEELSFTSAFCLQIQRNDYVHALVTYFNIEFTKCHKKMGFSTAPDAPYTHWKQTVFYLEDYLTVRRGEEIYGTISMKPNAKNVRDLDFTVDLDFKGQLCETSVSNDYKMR

[14] = molecular target: T1, Histone H3 methyltransferase DOT1 variant d (Mus musculus); test: Inhibition of DOT1L in mouse bone marrow cell transformed with MLL-AF9 cells assessed as reduction in […] methylation at 1 to 30 uM measured after 6 days by Western blot analysis; assay type: cell-based; details: dose 1-30 µM, time 6.0 day
Bone marrow cell [15] = test: Antiproliferative activity against mouse bone marrow cell transformed with MLL-AF9 assessed as reduction in cell growth measured after 11 days by hemocytometry; assay type: functional, cell-based; details: 264 h
[16] = molecular target: Protein arginine N-methyltransferase 3 (Homo sapiens, UniProt O60678); test: Inhibition of recombinant human PRMT3 using histone H4 as substrate by hotspot assay; details: read-out: IC50
Protein arginine N-methyltransferase 3, sequence (O60678 whole entry): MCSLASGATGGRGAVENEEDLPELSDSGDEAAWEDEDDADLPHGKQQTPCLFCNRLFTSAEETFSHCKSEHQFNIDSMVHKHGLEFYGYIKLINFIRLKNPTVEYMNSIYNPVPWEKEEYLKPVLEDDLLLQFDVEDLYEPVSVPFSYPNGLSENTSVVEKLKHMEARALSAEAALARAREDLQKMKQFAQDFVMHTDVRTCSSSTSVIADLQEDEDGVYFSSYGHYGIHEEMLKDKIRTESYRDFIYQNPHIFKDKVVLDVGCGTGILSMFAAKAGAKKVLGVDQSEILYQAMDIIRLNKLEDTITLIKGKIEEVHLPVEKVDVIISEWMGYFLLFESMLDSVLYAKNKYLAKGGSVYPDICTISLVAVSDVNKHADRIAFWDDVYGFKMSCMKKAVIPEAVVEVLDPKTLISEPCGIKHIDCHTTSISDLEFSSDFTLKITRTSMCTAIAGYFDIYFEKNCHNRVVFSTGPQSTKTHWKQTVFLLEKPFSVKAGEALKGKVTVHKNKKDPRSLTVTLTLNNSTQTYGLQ

[17] = molecular target: T1, Histone H3 methyltransferase DOT1 variant d (Mus musculus); test: Inhibition of DOT1L in mouse bone marrow cell transformed with MLL-AF9 cells assessed as reduction in H3K4me3 methylation at 1 to 30 uM measured after 6 days by Western blot analysis; assay type: cell-based; details: dose 1-30 µM, time 6.0 day

With CC(C)(C)c1ccc(NC(=O)c2ncn(CC(=O)NCCn3ccc4c(N)ncnc43)n2)cc1 the inhibition [1] was “Dose-dependent effect”, the pIC50 [2] was 3.78 and the inhibition [3] was 100%. The Activity [4] was “Dose-dependent effect”, the IC50 [5] was “Not Active” and the inhibition [6] was “Dose-dependent effect”. It also gave a pIC50 [7] of 3.61, a pIC50 [8] of 6.00 and an inhibition at 30 µM (Bone marrow cell [9]) of 100%. For the same molecule, the Activity (Bone marrow cell [10]) was “Dose-dependent effect”, the pIC50 (Bone marrow cell [11]) was 5.06 and the IC50 [12] was “Not Active”. For the same molecule, the pIC50 [13] was < 3.60, the inhibition [14] was “inactive” and the pIC50 (Bone marrow cell [15]) was 6.00. For the same molecule, the pIC50 [16] was 3.94 and the inhibition [17] was “inactive”.

Reference: ChEMBL document CHEMBL4680176, “Identification of DOT1L inhibitors by structure-based virtual screening adapted from a nucleoside-focused library” (Eur J Med Chem, 2020)
